These results are taken from ChEMBL document CHEMBL1125138, “1,3-Dialkyl-3-acyltriazenes, a novel class of antineoplastic alkylating agents” (J Med Chem, 1990).

One assay deals with OVCAR-4. The assay can be described thus: Evaluated for the inhibitory concentration required to cause growth inhibition of OVCAR-4 ovarian cell line using the MTT Cytotoxicity Assay. It counts as functional, cell-based. The following applies: Homo sapiens. The method, boiled down:
(§1)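 MTT microculture tetrazolium growth assay on human cell lines and normal fibroblasts. Cells seeded at 1000 cells/well, with compound added 24 h after plating. Cultures then incubated a further 6 days at 37 °C before MTT read-out of growth versus untreated cells.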

A further assay concerns DOD-1. The experiment in a line: Evaluated for the inhibitory concentration required to cause growth inhibition of DOD-1 breast cell line using the MTT Cytotoxicity Assay. The following applies: Homo sapiens. It counts as functional, cell-based. The method, boiled down: as §1
The subject of another assay is NCI-H23. The experiment in a line: Evaluated for the inhibitory concentration required to cause growth inhibition of H23 cell line of lung using the Microculture Tetrazolium (MTT) Cytotoxicity Assay. Format: functional, cell-based. The following applies: Homo sapiens. The procedure, abridged: as §1
A further assay has as its system OVCAR-3. The experiment in a line: Evaluated for the inhibitory concentration required to cause growth inhibition of OVCAR-3 ovarian cell line using the MTT Cytotoxicity Assay. Format: functional, cell-based. To be noted: Homo sapiens. The procedure, abridged:
as §1

The next assay deals with CCD 19Lu. The assay can be described thus: Evaluated for the inhibitory concentration required to cause growth inhibition of CCD-19Lu fibroblasts cell line using the MTT Cytotoxicity Assay. Format: functional, cell-based. The following applies: Homo sapiens. The procedure, abridged:
as §1

For another assay, the system named is MCF7. The assay can be described thus: Evaluated for the inhibitory concentration required to cause growth inhibition of MCF-7 breast cell line using the MTT Cytotoxicity Assay. Format: functional, cell-based. The following applies: Homo sapiens. The procedure, abridged: as §1
A further assay deals with LOX IMVI. The experiment in a line: Evaluated for the inhibitory concentration required to cause growth inhibition of LOX melanoma cell line using the MTT Cytotoxicity Assay. Format: functional, cell-based. The following applies: Homo sapiens. The method, boiled down: as §1
The subject of the next assay is NCI-H522 (Homo sapiens). The assay can be described thus: Evaluated for the inhibitory concentration required to cause growth inhibition of H522 cell line of lung using the Microculture Tetrazolium (MTT) Cytotoxicity Assay.
In the next assay the test system is NCI-H358. The experiment in a line: Evaluated for the inhibitory concentration required to cause growth inhibition of H358M cell line of lung using the Microculture Tetrazolium (MTT) Cytotoxicity Assay. It counts as functional, cell-based. The following applies: Homo sapiens. The method, boiled down: as §1
The next assay has as its system NCI-H125. The assay can be described thus: Evaluated for the inhibitory concentration required to cause growth inhibition of H125 cell line of lung using the Microculture Tetrazolium (MTT) Cytotoxicity Assay. It counts as functional, cell-based. The following applies: Homo sapiens. The method, boiled down:
as §1

Another assay deals with A498. The experiment in a line: Evaluated for the inhibitory concentration required to cause growth inhibition of A498Rem- renal cell line using the MTT Cytotoxicity Assay. It counts as functional, cell-based. To be noted: Homo sapiens. The method, boiled down:
as §1

Another assay has as its system A549. The assay can be described thus: Evaluated for the inhibitory concentration required to cause growth inhibition of A549Rem- cell line of lung using the MTT Cytotoxicity Assay. It counts as functional, cell-based. The following applies: Homo sapiens. The procedure, abridged: as §1
The next assay deals with TE-671. The experiment in a line: Evaluated for the inhibitory concentration required to cause growth inhibition of TE-671 cell line of central nervous system (CNS)using the MTT Cytotoxicity Assay. Format: functional, cell-based. The following applies: Homo sapiens. The procedure, abridged:
as §1

In the next assay the test system is SK-MEL-5. The assay can be described thus: Evaluated for the inhibitory concentration required to cause growth inhibition of SK-MEL-5 melanoma cell line using the MTT Cytotoxicity Assay. It counts as functional, cell-based. The following applies: Homo sapiens. The method, boiled down: as §1
A further assay deals with U-251. The assay can be described thus: Evaluated for the inhibitory concentration required to cause growth inhibition of U251 cell line of central nervous system (CNS) using the MTT Cytotoxicity Assay. Format: functional, cell-based. The following applies: Homo sapiens. The method, boiled down: (§2)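 MTT cell-growth assay in human cell lines: cells harvested and seeded at 1000 cells/well in 96-well plates. Compound added after 24 h, then cultures incubated a further 6 days at 37 °C. Growth measured with and without agent.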

For another assay, the system named is A704. The experiment in a line: Evaluated for the inhibitory concentration required to cause growth inhibition of A704Rem- renal cell line using the MTT Cytotoxicity Assay. It counts as functional, cell-based. To be noted: Homo sapiens. The procedure, abridged:
as §1

In another assay the test system is NCI/ADR-RES. The experiment in a line: Evaluated for the inhibitory concentration required to cause growth inhibition of MCF-7ADR breast cell line using the MTT Cytotoxicity Assay. It counts as functional, cell-based. To be noted: Homo sapiens. The procedure, abridged: as §1
The next assay deals with NCI-H322M. The experiment in a line: Evaluated for the inhibitory concentration required to cause growth inhibition of H322M cell line of lung using the Microculture Tetrazolium (MTT) Cytotoxicity Assay. It counts as functional, cell-based. To be noted: Homo sapiens. The method, boiled down:
as §1

In a further assay the test system is Malme-3M. The assay can be described thus: Evaluated for the inhibitory concentration required to cause growth inhibition of MALME-3M melanoma cell line using the MTT Cytotoxicity Assay. It counts as functional, cell-based. To be noted: Homo sapiens. The method, boiled down:
as §1

A further assay deals with A 172. The assay can be described thus: Evaluated for the inhibitory concentration required to cause growth inhibition of A172Mer- cell line of central nervous system (CNS) using the MTT Cytotoxicity Assay. To be noted: Homo sapiens. It counts as functional, cell-based. The procedure, abridged:
as §1

The next assay concerns NCI-H460. The experiment in a line: Evaluated for the inhibitory concentration required to cause growth inhibition of H460 cell line of lung using the Microculture Tetrazolium (MTT) Cytotoxicity Assay. It counts as functional, cell-based. To be noted: Homo sapiens. The procedure, abridged:
as §1

A further assay relates to A-427. The experiment in a line: Evaluated for the inhibitory concentration required to cause growth inhibition of A427Mer- cell line of lung using the MTT Cytotoxicity Assay. Format: functional, cell-based. To be noted: Homo sapiens. The method, boiled down: as §1
For the next assay, the system named is RPMI-7951. The assay can be described thus: Evaluated for the inhibitory concentration required to cause growth inhibition of RPMI7951 melanoma cell line using the MTT Cytotoxicity Assay. To be noted: Homo sapiens. It counts as functional, cell-based. The procedure, abridged:
as §1

Another assay concerns A673. The assay can be described thus: Evaluated for the inhibitory concentration required to cause growth inhibition of A673Mer+ sarcoma cell line using the MTT Cytotoxicity Assay. The following applies: Homo sapiens. It counts as functional, cell-based. The method, boiled down:
as §1

The next assay has as its system HOS-TE85. The experiment in a line: Evaluated for the inhibitory concentration required to cause growth inhibition of TE85Mer+ sarcoma cell line using the MTT Cytotoxicity Assay. Format: functional, cell-based. To be noted: Homo sapiens. The procedure, abridged:
as §1

Assay [1] has as its system MAR BEL fibroblasts cell line. The assay can be described thus: Evaluated for the inhibitory concentration required to cause growth inhibition of MAR BEL fibroblasts cell line using the MTT Cytotoxicity Assay. It counts as functional, cell-based. The following applies: Homo sapiens. The method, boiled down:
as §1

A further assay deals with WiDr. The experiment in a line: Evaluated for the inhibitory concentration required to cause growth inhibition of WiDR colon cell line using the MTT Cytotoxicity Assay. The following applies: Homo sapiens. It counts as functional, cell-based. The procedure, abridged: as §2

As a reminder, the IC50 is the midpoint of a concentration-inhibition curve. With `O=NN(CCCl)C(=O)NCCCl` [CARMUSTINE], the IC50 with OVCAR-4 was determined as 18 µM; in the assay with DOD-1, 37 µM; in the assay on NCI-H23, 5 µM; in the assay on OVCAR-3, 15 µM; in the assay on CCD 19Lu, 300 µM; in the assay with MCF7, 4.5 µM. The IC50 in the assay with LOX IMVI came out at 7 µM; in the assay on NCI-H522 (Homo sapiens), 20 µM; with NCI-H358 it was 98 µM; with NCI-H125, 9 µM; with A498, 110 µM; in the assay with A549, 90 µM. Also, the IC50 was 25 µM with TE-671; 27 µM in the assay with SK-MEL-5; 15 µM in the assay on U-251; 125 µM in the assay with A704; 20 µM with NCI/ADR-RES; 60 µM in the assay on NCI-H322M. The IC50 stood at 20 µM in the assay on Malme-3M, 18 µM with A 172, 80 µM with NCI-H460 and 8 µM with A-427.

For the compound `C/N=N\N(C)C(C)=O`, the IC50 in the assay on RPMI-7951 stood at 60 µM; in the assay on OVCAR-4 it was 45 µM; in the assay on DOD-1, 60 µM; in the assay with A673 it was 65 µM; in the assay on NCI-H23, 42 µM; in the assay on HOS-TE85, 40 µM. For the same compound, the IC50 in the assay on OVCAR-3 came out at 55 µM; in the assay with CCD 19Lu, 77 µM; with MCF7, 37 µM; in assay [1], 80 µM; in the assay on LOX IMVI it was 30 µM; in the assay on NCI-H522 (Homo sapiens) it was 30 µM. Further, the IC50 in the assay on NCI-H358 came out at 100 µM; with NCI-H125 it was 53 µM; in the assay with A498 it was 48 µM; with A549 it was 55 µM; in the assay with WiDr, 40 µM; with TE-671, 7 µM. The IC50 with SK-MEL-5 turned out to be 37 µM; in the assay with U-251 it was 42 µM; with A704 it was 55 µM; in the assay on NCI/ADR-RES, 40 µM; with NCI-H322M it was 55 µM; in the assay on Malme-3M it was 25 µM. The values for the IC50 in the assay with NCI-H460 and in the assay on A-427 were 75 µM and 11 µM, respectively.
